The target of one assay is Histone deacetylase 4 (Homo sapiens, UniProt P56524). Briefly: Inhibition of human HDAC4 using Boc-Lys(trifluoroacetyl)-AMC as substrate preincubated for 30 mins followed by substrate addition measured after 60 mins by trypsin-based fluorescence assay.
The nature of assay [1]: Inhibition of Pseudomonas aeruginosa PA0321 using Boc-Lys(trifluoroacetyl)-AMC as substrate preincubated for 30 mins followed by substrate addition measured after 60 mins by trypsin-based fluorescence assay.
Assay [2] is described as follows: Inhibition of Pseudomonas aeruginosa PA1409 using Boc-Lys(trifluoroacetyl)-AMC as substrate preincubated for 30 mins followed by substrate addition measured after 60 mins by trypsin-based fluorescence assay.
The next assay concerns the target Histone deacetylase 5 (Homo sapiens, UniProt Q9UQL6). Briefly: Inhibition of human HDAC5 using Boc-Lys(trifluoroacetyl)-AMC as substrate preincubated for 30 mins followed by substrate addition measured after 60 mins by trypsin-based fluorescence assay.
Assay [3] can be described thus: Inhibition of Pseudomonas aeruginosa PA3774 using Boc-Lys(trifluoroacetyl)-AMC as substrate preincubated for 30 mins followed by substrate addition measured after 60 mins by trypsin-based fluorescence assay.
A short description of assay [4]: Inhibition of Alcaligenes HDAH using Boc-Lys(trifluoroacetyl)-AMC as substrate preincubated for 30 mins followed by substrate addition measured after 60 mins by trypsin-based fluorescence assay. In short, it runs like this:
(§1)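 Bacterial HDAH activity was measured by a fluorogenic assay in which the deacetylated substrate is converted to fluorescent dye by trypsin. Ki was calculated via Cheng-Prusoff from IC50 values, which were fitted to dose-response curves spanning 10 ligand concentrations.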

Assay [5] in a line: Inhibition of Bordetella HDAH using Boc-Lys(trifluoroacetyl)-AMC as substrate preincubated for 30 mins followed by substrate addition measured after 60 mins by trypsin-based fluorescence assay. In short, it runs like this:
as §1

Chain of Histone deacetylase 4 (P56524 whole entry): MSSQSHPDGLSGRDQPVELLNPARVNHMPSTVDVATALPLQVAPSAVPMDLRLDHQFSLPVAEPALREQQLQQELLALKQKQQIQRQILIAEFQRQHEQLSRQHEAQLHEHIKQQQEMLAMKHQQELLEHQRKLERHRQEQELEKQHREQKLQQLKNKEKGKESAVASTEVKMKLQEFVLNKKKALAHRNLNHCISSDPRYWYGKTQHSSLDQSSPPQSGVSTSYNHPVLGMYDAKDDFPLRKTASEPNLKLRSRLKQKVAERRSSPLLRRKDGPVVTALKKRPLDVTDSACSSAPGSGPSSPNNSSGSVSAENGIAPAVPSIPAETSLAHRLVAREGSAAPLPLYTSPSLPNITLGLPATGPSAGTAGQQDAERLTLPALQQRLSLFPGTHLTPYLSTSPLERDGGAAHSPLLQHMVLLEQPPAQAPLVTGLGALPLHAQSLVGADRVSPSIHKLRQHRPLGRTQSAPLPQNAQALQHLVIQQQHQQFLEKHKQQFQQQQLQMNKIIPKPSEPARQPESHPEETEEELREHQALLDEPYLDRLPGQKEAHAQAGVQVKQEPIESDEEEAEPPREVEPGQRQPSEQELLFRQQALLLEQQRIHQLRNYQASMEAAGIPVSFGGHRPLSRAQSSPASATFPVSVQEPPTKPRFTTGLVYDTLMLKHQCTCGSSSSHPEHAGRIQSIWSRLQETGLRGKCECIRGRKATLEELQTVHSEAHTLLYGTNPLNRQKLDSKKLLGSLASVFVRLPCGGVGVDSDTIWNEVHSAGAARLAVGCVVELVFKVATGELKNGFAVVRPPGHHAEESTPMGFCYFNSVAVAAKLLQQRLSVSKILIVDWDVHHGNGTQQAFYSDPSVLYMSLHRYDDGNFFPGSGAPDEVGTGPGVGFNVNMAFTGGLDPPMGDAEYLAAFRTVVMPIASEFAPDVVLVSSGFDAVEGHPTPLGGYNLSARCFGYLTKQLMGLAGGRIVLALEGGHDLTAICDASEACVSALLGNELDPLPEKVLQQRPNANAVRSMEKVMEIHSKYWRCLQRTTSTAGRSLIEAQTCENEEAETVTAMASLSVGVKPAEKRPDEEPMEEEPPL
Chain of Histone deacetylase 5 (Q9UQL6 whole entry): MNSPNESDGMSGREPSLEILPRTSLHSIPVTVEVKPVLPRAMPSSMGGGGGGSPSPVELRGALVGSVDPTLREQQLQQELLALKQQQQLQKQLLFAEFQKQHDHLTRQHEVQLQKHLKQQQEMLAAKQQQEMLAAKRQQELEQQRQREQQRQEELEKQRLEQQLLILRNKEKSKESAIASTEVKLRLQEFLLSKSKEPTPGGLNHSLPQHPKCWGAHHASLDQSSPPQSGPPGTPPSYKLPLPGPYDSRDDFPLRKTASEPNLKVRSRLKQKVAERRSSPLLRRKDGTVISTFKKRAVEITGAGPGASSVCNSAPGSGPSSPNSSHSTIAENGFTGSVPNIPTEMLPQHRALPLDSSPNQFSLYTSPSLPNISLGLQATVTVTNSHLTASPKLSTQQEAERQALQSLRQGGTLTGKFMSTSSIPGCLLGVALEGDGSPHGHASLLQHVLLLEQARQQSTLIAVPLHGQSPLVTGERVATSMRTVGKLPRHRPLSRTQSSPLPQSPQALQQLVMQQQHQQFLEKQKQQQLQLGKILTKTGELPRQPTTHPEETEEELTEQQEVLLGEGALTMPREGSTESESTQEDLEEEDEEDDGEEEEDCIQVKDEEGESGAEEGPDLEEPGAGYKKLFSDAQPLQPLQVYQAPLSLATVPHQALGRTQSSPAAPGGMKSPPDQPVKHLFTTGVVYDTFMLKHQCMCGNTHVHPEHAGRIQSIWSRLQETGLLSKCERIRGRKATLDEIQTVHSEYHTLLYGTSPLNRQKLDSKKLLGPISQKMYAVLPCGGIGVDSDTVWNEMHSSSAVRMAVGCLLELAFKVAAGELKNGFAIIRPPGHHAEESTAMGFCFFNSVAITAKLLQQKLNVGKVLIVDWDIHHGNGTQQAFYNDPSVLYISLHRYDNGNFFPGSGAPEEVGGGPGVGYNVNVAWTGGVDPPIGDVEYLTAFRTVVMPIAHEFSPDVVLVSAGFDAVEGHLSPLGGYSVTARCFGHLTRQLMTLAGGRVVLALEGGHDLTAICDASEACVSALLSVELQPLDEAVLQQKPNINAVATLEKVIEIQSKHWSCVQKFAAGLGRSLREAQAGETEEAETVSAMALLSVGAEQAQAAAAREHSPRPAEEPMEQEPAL

For `O=C(NO)C(F)(F)C(F)(F)C(F)(F)C(F)(F)C(F)(F)C(F)(F)C(=O)Nc1cccc2ccccc12`, the inhibition constant Ki (in general, a dissociation constant, usually derived from enzyme kinetics or from competition with a known ligand) is > 50 µM on Histone deacetylase 4; 7 µM in assay [1]; 21 µM in assay [2]; > 50 µM on Histone deacetylase 5; 350 nM in assay [3].
In the case of `O=C(NO)C(F)(F)C(F)(F)C(F)(F)C(F)(F)C(F)(F)C(F)(F)C(=O)Nc1ccccc1-c1ccccc1`, the Ki was > 50 µM at Histone deacetylase 4; 12 µM in assay [1]; 17 µM in assay [2]; > 50 µM on Histone deacetylase 5; 1100 nM in assay [3].
With `O=C(NO)C(F)(F)C(F)(F)C(F)(F)C(F)(F)C(F)(F)C(F)(F)C(=O)Nc1cccc(-c2ccccc2)c1`, the inhibitory constant (Ki) on Histone deacetylase 4 is > 50 µM; in assay [1], 1.5 µM; in assay [2], 4.4 µM; at Histone deacetylase 5 it was > 50 µM; in assay [3], 100 nM.
For the molecule `O=C(Nc1ccccc1)C(F)(F)C(F)(F)C(F)(F)C(F)(F)C(F)(F)C(F)(F)C(=O)Nc1ccccc1`, the inhibitory constant (Ki) on Histone deacetylase 4 was > 50 µM; in assay [1] it was > 50 µM; in assay [2], > 50 µM; on Histone deacetylase 5 it was > 50 µM; in assay [3] it was 10000 nM.
For the molecule `O=C(NO)C(F)(F)C(F)(F)C(F)(F)C(F)(F)C(F)(F)C(F)(F)C(=O)Nc1cccc(-c2cn(-c3ccccc3)nn2)c1`, the inhibition constant Ki is > 50 µM on Histone deacetylase 4; > 50 µM in assay [1]; > 50 µM in assay [2]; > 50 µM on Histone deacetylase 5; 2600 nM in assay [3].
`CC(=O)Nc1ccc(NC(=O)C(F)(F)C(F)(F)C(F)(F)C(F)(F)C(F)(F)C(F)(F)C(=O)NO)cc1`: the Ki is > 50 µM at Histone deacetylase 4; 3.6 µM in assay [1]; 7.6 µM in assay [2]; > 50 µM at Histone deacetylase 5; 320 nM in assay [3].
Consider `O=C(NO)C(F)(F)C(F)(F)C(F)(F)C(F)(F)C(F)(F)C(F)(F)C(=O)Nc1nc(-c2ccccc2)cs1`, for which the inhibition constant Ki at Histone deacetylase 4 was > 50 µM; in assay [1], 8.5 µM; in assay [2] it was > 50 µM; at Histone deacetylase 5, > 50 µM; in assay [3], 12000 nM.
With `O=C(NO)C(F)(F)C(F)(F)C(F)(F)C(F)(F)C(F)(F)C(F)(F)C(=O)Nc1ccc(-c2cnnn2-c2ccccc2)cc1`, the inhibition constant (Ki) is > 50 µM at Histone deacetylase 4; 22 µM in assay [1]; 15 µM in assay [2]; > 50 µM on Histone deacetylase 5; 3100 nM in assay [3].
For the molecule `N#Cc1ccc(NC(=O)C(F)(F)C(F)(F)C(F)(F)C(F)(F)C(F)(F)C(F)(F)C(=O)NO)cc1`, the inhibition constant (Ki) on Histone deacetylase 4 is > 50 µM; in assay [1], 2.8 µM; in assay [2], 7.1 µM; at Histone deacetylase 5, > 50 µM; in assay [3] it was 320 nM.
As for `O=C(NO)C(F)(F)C(F)(F)C(F)(F)C(F)(F)C(F)(F)C(F)(F)C(=O)Nc1ccc(Cl)cc1`, the Ki is > 50 µM at Histone deacetylase 4; 86 nM in assay [4]; 86 nM in assay [5]; 2.1 µM in assay [1]; 5.7 µM in assay [2]; > 50 µM at Histone deacetylase 5. The molecule further displayed a Ki in assay [3] of 170 nM.
`O=C(NO)C(F)(F)C(F)(F)C(F)(F)C(F)(F)C(F)(F)C(F)(F)C(=O)Nc1cc2ccccc2c2ccccc12`: the inhibition constant (Ki) was > 50 µM on Histone deacetylase 4; 6 µM in assay [1]; 11 µM in assay [2]; > 50 µM at Histone deacetylase 5; 250 nM in assay [3].
As for `Cc1ccc(NC(=O)C(F)(F)C(F)(F)C(F)(F)C(F)(F)C(F)(F)C(F)(F)C(=O)NO)cc1`, the Ki at Histone deacetylase 4 is > 50 µM; in assay [1], 2.3 µM; in assay [2], 6.2 µM; on Histone deacetylase 5 it was > 50 µM; in assay [3] it was 190 nM.
As for `O=C(NO)C(F)(F)C(F)(F)C(F)(F)C(F)(F)C(F)(F)C(F)(F)C(=O)Nc1ccccc1`, the Ki on Histone deacetylase 4 was > 50 µM; in assay [1], 0.7 µM; in assay [2], 2.6 µM; on Histone deacetylase 5, 13 µM; in assay [3] it was 22 nM.
On to `O=C(NO)C(F)(F)C(F)(F)C(F)(F)C(F)(F)C(F)(F)C(F)(F)C(=O)Nc1ccc2ccc3cccc4ccc1c2c34`, for which the Ki on Histone deacetylase 4 is > 50 µM; in assay [1] it was 4.1 µM; in assay [2], 16 µM; on Histone deacetylase 5 it was > 50 µM; in assay [3] it was 230 nM.
`O=C(NO)C(F)(F)C(F)(F)C(F)(F)C(F)(F)C(F)(F)C(F)(F)C(=O)Nc1ccc(I)cc1`: the Ki was > 50 µM on Histone deacetylase 4; 1.1 µM in assay [1]; 4.1 µM in assay [2]; > 50 µM on Histone deacetylase 5; 46 nM in assay [3].
As for `O=C(NO)C(F)(F)C(F)(F)C(F)(F)C(F)(F)C(F)(F)C(F)(F)C(=O)Nc1ccc(-c2ccccc2)cc1`, the Ki on Histone deacetylase 4 is > 50 µM; in assay [1] it was 1.5 µM; in assay [2] it was 3.1 µM; on Histone deacetylase 5 it was > 50 µM; in assay [3], 46 nM.
With `O=C(NO)C(F)(F)C(F)(F)C(F)(F)C(F)(F)C(F)(F)C(F)(F)C(=O)Nc1ccc2cc3ccccc3cc2c1`, the inhibition constant (Ki) is > 50 µM on Histone deacetylase 4; 24 µM in assay [1]; > 50 µM in assay [2]; > 50 µM at Histone deacetylase 5; 2000 nM in assay [3].
`CCc1cccc(NC(=O)C(F)(F)C(F)(F)C(F)(F)C(F)(F)C(F)(F)C(F)(F)C(=O)NO)c1`: the Ki at Histone deacetylase 4 was > 50 µM; in assay [1], 2.1 µM; in assay [2], 6.7 µM; on Histone deacetylase 5 it was > 50 µM; in assay [3], 240 nM.
With `O=C(NO)C(F)(F)C(F)(F)C(F)(F)C(F)(F)C(F)(F)C(F)(F)C(=O)Nc1ccc2ccccc2c1`, the inhibition constant Ki at Histone deacetylase 4 was > 50 µM; in assay [1] it was 1.2 µM; in assay [2] it was 3.8 µM; at Histone deacetylase 5 it was > 50 µM; in assay [3] it was 530 nM.
On to `O=C(NO)C(F)(F)C(F)(F)C(F)(F)C(F)(F)C(F)(F)C(F)(F)C(=O)Nc1cccc2cc3ccccc3cc12`, for which the Ki at Histone deacetylase 4 is > 50 µM; in assay [1] it was 9 µM; in assay [2], 11 µM; on Histone deacetylase 5 it was > 50 µM; in assay [3], 1100 nM.

The values are drawn from ChEMBL document CHEMBL4004881, “Perfluorinated hydroxamic acids are potent and selective inhibitors of HDAC-like enzymes from Pseudomonas aeruginosa” (Bioorg Med Chem Lett, 2017).
